Measurements reported in ChEMBL document CHEMBL1828500, “Synthesis and biological evaluation of dihydroindeno and indeno [1,2-e] [1,2,4]triazolo [3,4-b] [1,3,4]thiadiazines as antimicrobial agents” (2011).
Converted amounts (≈) assume the structure as drawn. The source made the active and inactive calls. The rule behind the calls is not given here.

Columns and labels:
Format in all cases: functional
[1] = test system: Aspergillus niger; test: Antifungal activity against Aspergillus niger assessed as inhibition of mycelial growth at 4 mg/ml after 7 days; settings: 168 h, read-out: GI
Method in brief: (§1)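 Poisoned food method. Molds grown on Sabouraud dextrose agar at 25 °C for 7 days to provide inocula. Molten SDA (45 °C) dosed with compound at 4.0 mg/mL in DMSO, then solidified. 8 mm fungal plugs from colony margins placed centrally. Incubated 25 °C for 7 days, in triplicate. % mycelial growth inhibition calculated from colony diameters versus DMSO control. Fluconazole served as positive control.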

[2] = test system: Penicillium sp.; test: Antifungal activity against Penicillium sp. assessed as inhibition of mycelial growth at 4 mg/ml after 7 days; settings: 168 h, read-out: GI; method in brief: as §1
[3] = test system: Staphylococcus aureus; test: Antibacterial activity against Staphylococcus aureus MTCC 96 at 2 mg/ml after 24 hrs by agar well diffusion method; settings: MTCC 96, 24 h, read-out: DIZ
Method in brief: (§2)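 Cultures adjusted to 0.5 McFarland and left 15 min on agar for adsorption. 8 mm wells bored and loaded with compound at 2.0 mg/mL in DMSO. Incubated 37 °C for 24 h. Growth-inhibition zone diameter (mm) read with a zone scale and reported as the average. DMSO served as negative control and ciprofloxacin as positive control.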

[4] = test system: Bacillus subtilis; test: Antibacterial activity against Bacillus subtilis MTCC 121 at 2 mg/ml after 24 hrs by agar well diffusion method; settings: MTCC 121, 24 h, read-out: DIZ; method in brief: as §2
[5] = test system: Escherichia coli; test: Antibacterial activity against Escherichia coli MTCC 1652 after 24 hrs by agar well diffusion method; settings: MTCC 1652, 24 h
Method in brief: (§3)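 MIC by modified agar well diffusion. Two-fold serial dilutions (DMSO stock diluted in sterile distilled water), range 256 to 0.5, placed in wells in triplicate. Agar was pre-seeded with 100 standardized inoculum at 10⁶ cfu/mL. Incubated aerobically at 37 °C for 24 h. MIC taken as lowest concentration giving a clear zone, i.e. complete growth inhibition.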

[6] = test system: Bacillus subtilis; test: Antibacterial activity against Bacillus subtilis MTCC 121 after 24 hrs by agar well diffusion method; settings: MTCC 121, 24 h; method in brief: as §3
[7] = test system: Staphylococcus aureus; test: Antibacterial activity against Staphylococcus aureus MTCC 96 after 24 hrs by agar well diffusion method; settings: MTCC 96, 24 h; method in brief: as §3
[8] = test system: Aspergillus flavus; test: Antifungal activity against Aspergillus flavus assessed as inhibition of mycelial growth at 4 mg/ml after 7 days; settings: 168 h, read-out: GI; method in brief: as §1
[9] = test system: Pseudomonas aeruginosa; test: Antibacterial activity against Pseudomonas aeruginosa MTCC 741 after 24 hrs by agar well diffusion method; settings: MTCC 741, 24 h; method in brief: as §3
[10] = test system: Escherichia coli; test: Antibacterial activity against Escherichia coli MTCC 1652 at 2 mg/ml after 24 hrs by agar well diffusion method; settings: for zone of inhibition at 2000 µg/mL: MTCC 1652, 24 h, read-out: DIZ; method in brief: as §2
[11] = test system: Pseudomonas aeruginosa; test: Antibacterial activity against Pseudomonas aeruginosa MTCC 741 at 2 mg/ml after 24 hrs by agar well diffusion method; settings: for zone of inhibition at 2000 µg/mL: MTCC 741, 24 h, read-out: DIZ; method in brief: as §2

Cc1cccc2c1CC1Sc3nncn3N=C21 (stereo not given)
inhibition of growth at 4000 µg/mL [1]: 63.3% | inhibition of growth at 4000 µg/mL [2]: 62.5% | zone of inhibition at 2000 µg/mL [3]: 26.3 mm | zone of inhibition at 2000 µg/mL [4]: 30.6 mm | MIC [5]: 32 µg/mL (≈ 132 µM) | MIC [6]: 2 µg/mL (≈ 8.25 µM) | MIC [7]: 8 µg/mL (≈ 33 µM) | inhibition of growth at 4000 µg/mL [8]: 65.5% | MIC [9]: 32 µg/mL (≈ 132 µM) | zone of inhibition at 2000 µg/mL [10]: 22.3 mm | zone of inhibition at 2000 µg/mL [11]: 20.3 mm

CC(C)c1nnc2n1N=C1c3ccccc3CC1S2 (stereo not given)
inhibition of growth at 4000 µg/mL [1]: 53.3% | inhibition of growth at 4000 µg/mL [2]: 51.1% | zone of inhibition at 2000 µg/mL [3]: 28.6 mm | zone of inhibition at 2000 µg/mL [4]: 24.6 mm | MIC [5]: 64 µg/mL (≈ 237 µM) | MIC [6]: 16 µg/mL (≈ 59.2 µM) | MIC [7]: 4 µg/mL (≈ 14.8 µM) | inhibition of growth at 4000 µg/mL [8]: 51.1% | MIC [9]: 32 µg/mL (≈ 118 µM) | zone of inhibition at 2000 µg/mL [10]: 20.6 mm | zone of inhibition at 2000 µg/mL [11]: 19.3 mm

Cc1cccc2c1CC1Sc3nnc(C)n3N=C21 (stereo not given)
inhibition of growth at 4000 µg/mL [1]: 67.7% | inhibition of growth at 4000 µg/mL [2]: 67.7% | zone of inhibition at 2000 µg/mL [3]: 27.6 mm | zone of inhibition at 2000 µg/mL [4]: 31.3 mm | MIC [5]: 64 µg/mL (≈ 250 µM) | MIC [6]: 2 µg/mL (≈ 7.8 µM) | MIC [7]: 8 µg/mL (≈ 31.2 µM) | inhibition of growth at 4000 µg/mL [8]: 68.8% | MIC [9]: 64 µg/mL (≈ 250 µM) | zone of inhibition at 2000 µg/mL [10]: 20.6 mm | zone of inhibition at 2000 µg/mL [11]: 18.6 mm

CCCc1nnc2sc3cc4ccccc4c-3nn12
inhibition of growth at 4000 µg/mL [1]: 51.1% | inhibition of growth at 4000 µg/mL [2]: 47.7% | zone of inhibition at 2000 µg/mL [3]: 25.6 mm | zone of inhibition at 2000 µg/mL [4]: 24.3 mm | MIC [5]: 64 µg/mL (≈ 238 µM) | MIC [6]: 16 µg/mL (≈ 59.6 µM) | MIC [7]: 16 µg/mL (≈ 59.6 µM) | inhibition of growth at 4000 µg/mL [8]: 48.8% | MIC [9]: 128 µg/mL (≈ 477 µM) | zone of inhibition at 2000 µg/mL [10]: 18.6 mm | zone of inhibition at 2000 µg/mL [11]: 16.3 mm

CCCc1nnc2n1N=C1c3cccc(C)c3CC1S2 (stereo not given)
inhibition of growth at 4000 µg/mL [1]: 58.8% | inhibition of growth at 4000 µg/mL [2]: 61.1% | zone of inhibition at 2000 µg/mL [3]: 25.3 mm | zone of inhibition at 2000 µg/mL [4]: 21.6 mm | MIC [5]: 64 µg/mL (≈ 225 µM) | MIC [6]: 32 µg/mL (≈ 113 µM) | MIC [7]: 16 µg/mL (≈ 56.3 µM) | inhibition of growth at 4000 µg/mL [8]: 55.5% | MIC [9]: 64 µg/mL (≈ 225 µM) | zone of inhibition at 2000 µg/mL [10]: 19.3 mm | zone of inhibition at 2000 µg/mL [11]: 17.6 mm

CCCc1nnc2sc3cc4c(C)cccc4c-3nn12
inhibition of growth at 4000 µg/mL [1]: 68.8% | inhibition of growth at 4000 µg/mL [2]: 65.5% | zone of inhibition at 2000 µg/mL [3]: 16.3 mm | zone of inhibition at 2000 µg/mL [4]: 18.6 mm | MIC [5]: 128 µg/mL (≈ 453 µM) | MIC [6]: 64 µg/mL (≈ 227 µM) | MIC [7]: 128 µg/mL (≈ 453 µM) | inhibition of growth at 4000 µg/mL [8]: 65.5% | MIC [9]: 256 µg/mL (≈ 907 µM) | zone of inhibition at 2000 µg/mL [10]: 15.6 mm | zone of inhibition at 2000 µg/mL [11]: 14.3 mm

Cc1cccc2c1CC1Sc3nnc(C(C)C)n3N=C21 (stereo not given)
inhibition of growth at 4000 µg/mL [1]: 63.3% | inhibition of growth at 4000 µg/mL [2]: 65.5% | zone of inhibition at 2000 µg/mL [3]: 28.6 mm | zone of inhibition at 2000 µg/mL [4]: 27 mm | MIC [5]: 32 µg/mL (≈ 113 µM) | MIC [6]: 8 µg/mL (≈ 28.1 µM) | MIC [7]: 4 µg/mL (≈ 14.1 µM) | inhibition of growth at 4000 µg/mL [8]: 61.1% | MIC [9]: 32 µg/mL (≈ 113 µM) | zone of inhibition at 2000 µg/mL [10]: 21.6 mm | zone of inhibition at 2000 µg/mL [11]: 20.3 mm

Cc1cccc2c3nn4c(C(C)C)nnc4sc-3cc12
inhibition of growth at 4000 µg/mL [1]: 65.5% | inhibition of growth at 4000 µg/mL [2]: 63.3% | zone of inhibition at 2000 µg/mL [3]: 17.6 mm | zone of inhibition at 2000 µg/mL [4]: 19.3 mm | MIC [5]: 128 µg/mL (≈ 453 µM) | MIC [6]: 64 µg/mL (≈ 227 µM) | MIC [7]: 128 µg/mL (≈ 453 µM) | inhibition of growth at 4000 µg/mL [8]: 61.1% | MIC [9]: 256 µg/mL (≈ 907 µM) | zone of inhibition at 2000 µg/mL [10]: 15 mm | zone of inhibition at 2000 µg/mL [11]: 14.6 mm

O=C(O)c1cn(C2CC2)c2cc(N3CCNCC3)c(F)cc2c1=O [CIPROFLOXACIN]
zone of inhibition at 2000 µg/mL [3]: 26.6 mm | zone of inhibition at 2000 µg/mL [4]: 24 mm | MIC [5]: 5 µg/mL (≈ 15.1 µM) | MIC [6]: 5 µg/mL (≈ 15.1 µM) | MIC [7]: 5 µg/mL (≈ 15.1 µM) | MIC [9]: 5 µg/mL (≈ 15.1 µM) | zone of inhibition at 2000 µg/mL [11]: 22 mm

Cc1nnc2n1N=C1c3ccccc3CC1S2 (stereo not given)
inhibition of growth at 4000 µg/mL [1]: 53.3% | inhibition of growth at 4000 µg/mL [2]: 55.5% | zone of inhibition at 2000 µg/mL [3]: 14.6 mm | zone of inhibition at 2000 µg/mL [4]: 16.3 mm | MIC [6]: 128 µg/mL (≈ 528 µM) | MIC [7]: 256 µg/mL (≈ 1060 µM) | inhibition of growth at 4000 µg/mL [8]: 51.1% | diameter of the inhibition zone (DIZ) [10]: inactive | diameter of the inhibition zone (DIZ) [11]: inactive

Cc1cccc2c3nn4c(-c5ccccc5)nnc4sc-3cc12
inhibition of growth at 4000 µg/mL [1]: 55.5% | inhibition of growth at 4000 µg/mL [2]: 48.8% | zone of inhibition at 2000 µg/mL [3]: 18.6 mm | zone of inhibition at 2000 µg/mL [4]: 22.6 mm | MIC [5]: 128 µg/mL (≈ 405 µM) | MIC [6]: 32 µg/mL (≈ 101 µM) | MIC [7]: 64 µg/mL (≈ 202 µM) | inhibition of growth at 4000 µg/mL [8]: 51.1% | MIC [9]: 128 µg/mL (≈ 405 µM) | zone of inhibition at 2000 µg/mL [10]: 15.6 mm | zone of inhibition at 2000 µg/mL [11]: 15.3 mm
